{"data": "Published values of several laboratories", "Cnr2": "Cannabinoid receptor 2 (Cnr2, Mus musculus, UniProt P47936)", "mreB": "mreB (Escherichia coli, UniProt P0A9X4)", "G protein-coupled receptor 88": "G protein-coupled receptor 88 (Homo sapiens, UniProt Q9GZN0)", "note": "Compare with care: the assays were run in different laboratories."}
{"Compound": "NC(=O)[C@@H]1CC(F)(F)CN1C(=O)c1ccc(N2CC(F)(F)C2)c(OCC2CC2)n1", "target": "Cnr2", "test": "cAMP, agonist", "measurement": "EC50", "result": "3 nM"}
{"Compound": "NC1CCCCc2c1[nH]c1ccc(Cl)c(Cl)c21 (centres unmarked)", "target": "mreB", "test": "ATPase activity, inhibitor, absorbance", "measurement": "IC50", "result": "25000 nM"}
{"Compound": "CCOC(=O)[C@](CC)(CCC[S+]([O-])CCOCCOCCNC(=O)OC(C)(C)C)NC(=O)c1ccc(C2CC2)c(Cc2ccc(F)cc2)n1 (some centres unmarked)", "target": "Cnr2", "test": "cAMP, agonist", "measurement": "EC50", "result": "65 nM"}
{"Compound": "Cc1nonc1Cn1nnc2c(N3CC[C@H](O)C3)nc(C(C)(C)C)nc21", "target": "Cnr2", "test": "ligand displacement, radioligand", "setting": "cell membranes", "measurement": "Ki", "result": "61 nM"}
{"Compound": "CCCC#Cc1ccc([C@@H](CO)C(=O)N[C@H](C)c2ccccc2)cc1", "target": "G protein-coupled receptor 88", "test": "cAMP, agonist, TR-FRET", "measurement": "EC50", "result": "204 nM"}
{"Compound": "CCOC(=O)C(CC)(CCCSCCOCCOCCOCCNC(=O)OC(C)(C)C)NC(=O)c1ccc(C2CC2)c(Cc2ccc(F)cc2)n1 (centres unmarked)", "target": "Cnr2", "test": "cAMP, agonist", "measurement": "EC50", "result": "21 nM"}
{"Compound": "O=C(/C=C/c1cccc(S(=O)(=O)Nc2ccccc2)c1)NO", "target": "Histone deacetylase 4 (HDAC4, Homo sapiens, UniProt P56524)", "test": "cell-free assay", "measurement": "Kd", "result": "> 30200 nM"}
{"Compound": "CC[C@H]1NC(=O)[C@@H]2CSC(=N2)[C@H](Cc2ccccc2)N(C)C(=O)[C@@H]2CCCN2C(=O)[C@H](C(C)C)N(C)C(=O)[C@H](Cc2ccccc2)OC(=O)[C@H](C)[C@@H](C)NC(=O)[C@@H]([C@@H](C)O)NC(=O)[C@@H](CC(C)C)N(C)C(=O)[C@@H]2CSC1=N2", "target": "Procathepsin L (CTSL, Homo sapiens, UniProt P07711)", "test": "enzyme activity, inhibitor", "measurement": "IC50", "result": "20400 nM"}
{"Compound": "CCOC(=O)C(CC)(CCCSCCOCCOCCNc1ccc([N+](=O)[O-])c2nonc12)NC(=O)c1ccc(C2CC2)c(Cc2ccc(F)cc2)n1 (racemic)", "target": "Cnr2", "test": "cAMP, agonist", "measurement": "EC50", "result": "102 nM"}
{"Compound": "CC[C@H](C)COc1ccc([C@@H](CO)C(=O)N[C@H](C)c2ccccc2)cc1", "target": "G protein-coupled receptor 88", "test": "cAMP, agonist, TR-FRET", "measurement": "EC50", "result": "2000 nM"}
{"Compound": "NC1CCCCc2c1[nH]c1cc(Cl)c(Cl)cc21 (centres unmarked)", "target": "mreB", "test": "ATPase activity, inhibitor, absorbance", "measurement": "IC50", "result": "29000 nM"}
{"Compound": "CCOC(=O)c1c(NCc2ccc(SC)cc2)c2cccc(C)c2[nH]c1=O", "target": "Anoctamin-2 (ANO2, Homo sapiens, UniProt Q9NQ90)", "test": "ion flux, inhibitor", "measurement": "IC50", "result": "990 nM"}
{"Compound": "C[C@H](N)Cn1ncc2ccc3c(c21)CCCO3", "target": "Alpha-1B adrenergic receptor (Adra1b, Rattus norvegicus, UniProt P15823)", "test": "ligand displacement, radioligand", "measurement": "IC50", "result": "74000 nM"}
{"Compound": "Cc1cc(SCc2sc(-c3ccc(C(F)(F)F)c(F)c3)nc2C)ccc1OCC(=O)O", "target": "Thyroid hormone receptor beta (THRB, Homo sapiens, UniProt P10828)", "test": "reporter gene, antagonist, luciferase", "measurement": "IC50", "result": "25800 nM"}
{"Compound": "O=P(O)(O)Oc1ccccc1OP(=O)(O)O", "target": "Signal transducer and activator of transcription 5B, SH2 (STAT5B, Homo sapiens, UniProt P51692)", "test": "ligand displacement, FP", "measurement": "IC50", "result": "1950 nM"}
{"Compound": "O=[As](O)(O)c1ccc(Cc2ccc([As](=O)(O)O)cc2)cc1", "target": "Autotaxin (ENPP2, Homo sapiens, UniProt Q13822)", "test": "enzyme activity, inhibitor, absorbance", "setting": "pH 8", "measurement": "Ki", "result": "26 nM"}
{"Compound": "Cc1cc(/C=C/C#N)cc(C)c1Nc1ccnc(Nc2ccc(C#N)cc2)n1", "target": "pol (Feline immunodeficiency virus, UniProt P16088)", "test": "binding, SPR", "measurement": "Kd", "result": "16000 nM"}
